Test results published in ChEMBL document CHEMBL1155270, “Modifications at the C-terminus to improve pyrrole-imidazole polyamide activity in cell culture” (J Med Chem, 2009).
The source made the active and inactive calls. The rule behind the calls is not given here.

Experiments:
[1] = system: Nucleic Acid; experiment: Binding affinity to 5'-GTGCATACGTGGGC-3' sequence of DNA assessed as change in melting temperature by spectrophotometry; assay type: nucleic-acid assay
[2] = system: Nucleic Acid; experiment: Binding affinity to 5'-TTGCAGAACAGCAA-3' sequence of DNA assessed as change in melting temperature by spectrophotometry; assay type: nucleic-acid assay
[3] = system: LNCaP; experiment: Cytotoxicity against human LNCAP cells assessed as cell viability at 0.01 to 30 uM after 48 hrs by WST1 assay; assay type: functional
Outline: (§1)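 LNCaP cells were seeded at 10-15 × 10^2 per well and allowed to settle 48 h before polyamide was added as 2× media solutions (DMSO <0.1%). After 48 h exposure, media was replaced and cells recovered 24 h. WST-1 was added for 30 min and A450 read. Wells were corrected for media-only background and normalized to untreated controls.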

[4] = system: LNCaP; experiment: Cytotoxicity against human LNCAP cells after 48 hrs by WST1 assay; assay type: functional, cell-based; outline: as §1
[5] = system: Nucleic Acid; experiment: Binding affinity to 14mer DNA assessed as change in melting temperature by spectrophotometry; assay type: nucleic-acid assay
Outline: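 Thermal melting of 14-mer oligonucleotide duplexes (HRE or ARE sequence) with and without polyamide, read by UV spectrophotometry in 1 cm quartz cuvettes with a thermostatted holder. Buffer was 10 mM sodium cacodylate, 10 mM KCl, 10 mM MgCl2, 5 mM CaCl2, pH 7.0. ΔTm is taken relative to the free duplex.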

[6] = system: LNCaP; experiment: Inhibition of dihydrotestosterone-induced prostate specific antigen expression in human LNCAP cells at 5 uM by quantitative RT-PCR analysis; assay type: functional
Outline: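 LNCaP cells were induced with 1 nM DHT and PSA mRNA measured by quantitative real-time RT-PCR. Oxime-linked polyamides were given at 5, 1 and 0.1 μM, and unconjugated controls at 5 μM, with DMSO ≤0.1%. Expression was normalized to untreated DHT-induced cells; uninduced and DMSO controls were included.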

[7] = system: U-251; experiment: Inhibition of desferrioxamine-induced VEGF mRNA expression in human U251 cells at 1 uM by quantitative RT-PCR analysis; assay type: functional
Outline: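 In U251 cells, induced VEGF mRNA was quantified by real-time RT-PCR after polyamide at 1, 0.2 and 0.02 μM, with DMSO ≤0.1%. Values were normalized to untreated induced cells; uninduced and DMSO-vehicle controls were run alongside.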

## Cn1cc(NC(=O)c2cc(NC(=O)c3nc(NC(=O)c4cc(NC(=O)[C@H](N)CCNC(=O)c5nc(NC(=O)c6cc(NC(=O)c7cc(NC(=O)c8sccc8Cl)cn7C)cn6C)cn5C)cn4C)cn3C)cn2C)cc1C(=O)NCCCCCCCNC(=O)c1cccc(C(=O)O)c1
[1]
  ΔTm: 9 °C

## CN(CCCN)CCCNC(=O)c1cc(NC(=O)c2cc(NC(=O)c3cc(NC(=O)c4nc(NC(=O)[C@H](N)CCNC(=O)c5cc(NC(=O)c6cc(NC(=O)c7cc(NC(=O)c8nccn8C)cn7C)cn6C)cn5C)cn4C)cn3C)cn2C)cn1C
[2]
  ΔTm: 17.3 °C

## Cn1cc(NC(=O)c2cc(NC(=O)c3cc(NC(=O)c4nc(NC(=O)[C@H](N)CCNC(=O)c5cc(NC(=O)c6cc(NC(=O)c7cc(NC(=O)c8nccn8C)cn7C)cn6C)cn5C)cn4C)cn3C)cn2C)cc1C(=O)NCCCCCCCN
[2]
  ΔTm: 14.3 °C

## Cn1cc(NC(=O)c2cc(NC(=O)c3nc(NC(=O)c4cc(NC(=O)[C@H](N)CCNC(=O)c5nc(NC(=O)c6cc(NC(=O)c7cc(NC(=O)c8sccc8Cl)cn7C)cn6C)cn5C)cn4C)cn3C)cn2C)cc1C(=O)NCCCCCCCN
[1]
  ΔTm: 12.7 °C

## Cn1cc(NC(=O)c2cc(NC(=O)c3cc(NC(=O)c4nc(NC(=O)[C@H](N)CCNC(=O)c5cc(NC(=O)c6cc(NC(=O)c7cc(NC(=O)c8nccn8C)cn7C)cn6C)cn5C)cn4C)cn3C)cn2C)cc1C(=O)NCCCCCCCNC(=O)c1cccc(C(=O)O)c1
[3]
  Activity: <50%
[4]
  IC50: > 30 µM
[2]
  ΔTm: 10.4 °C

## Cn1cc(NC(=O)c2cc(NC(=O)c3cc(NC(=O)c4nc(NC(=O)[C@H](N)CCNC(=O)c5nc(NC(=O)c6cc(NC(=O)c7nc(NC(=O)c8nccn8C)cn7C)cn6C)cn5C)cn4C)cn3C)cn2C)cc1C(=O)NCCCCCCCNC(=O)c1cccc(C(=O)O)c1
[5]
  ΔTm: 0.7 °C

## CN(C)CCCNC(=O)CCNC(=O)c1cc(NC(=O)c2cc(NC(=O)c3cc(NC(=O)c4nc(NC(=O)[C@H](N)CCNC(=O)c5cc(NC(=O)c6cc(NC(=O)c7cc(NC(=O)c8nccn8C)cn7C)cn6C)cn5C)cn4C)cn3C)cn2C)cn1C
[2]
  ΔTm: 14.3 °C

## Cn1cc(NC(=O)c2cc(NC(=O)c3nc(NC(=O)c4cc(NC(=O)[C@H](N)CCNC(=O)c5nc(NC(=O)c6cc(NC(=O)c7cc(NC(=O)c8nccn8C)cn7C)cn6C)cn5C)cn4C)cn3C)cn2C)cc1C(=O)NCCCCCCCN
[5]
  ΔTm: -0.9 °C

## Cn1cc(NC(=O)c2cc(NC(=O)c3cc(NC(=O)c4nc(NC(=O)[C@H](N)CCNC(=O)c5cc(NC(=O)c6cc(NC(=O)c7cc(NC(=O)c8nccn8C)cn7C)cn6C)cn5C)cn4C)cn3C)cn2C)cc1C(=O)NCCCON
[6]
  inhibition at 5 µM: 50%
[2]
  ΔTm: 11.2 °C

## Cn1cc(NC(=O)c2cc(NC(=O)c3cc(NC(=O)c4nc(NC(=O)[C@H](N)CCNC(=O)c5nc(NC(=O)c6cc(NC(=O)c7nc(NC(=O)c8nccn8C)cn7C)cn6C)cn5C)cn4C)cn3C)cn2C)cc1C(=O)NCCCON
[5]
  ΔTm: 0.1 °C

## CN(CCCNC(=O)c1cccc(C(=O)O)c1)CCCNC(=O)c1cc(NC(=O)c2cc(NC(=O)c3cc(NC(=O)c4nc(NC(=O)[C@H](N)CCNC(=O)c5nc(NC(=O)c6cc(NC(=O)c7nc(NC(=O)c8nccn8C)cn7C)cn6C)cn5C)cn4C)cn3C)cn2C)cn1C
[5]
  ΔTm: 0.9 °C

## Cn1cc(NC(=O)c2cc(NC(=O)c3nc(NC(=O)c4cc(NC(=O)[C@H](N)CCNC(=O)c5nc(NC(=O)c6cc(NC(=O)c7cc(NC(=O)c8sccc8Cl)cn7C)cn6C)cn5C)cn4C)cn3C)cn2C)cc1C(=O)NCCCON
[1]
  ΔTm: 10.6 °C

## Cn1cc(NC(=O)c2cc(NC(=O)c3nc(NC(=O)c4cc(NC(=O)[C@H](N)CCNC(=O)c5nc(NC(=O)c6cc(NC(=O)c7cc(NC(=O)c8nccn8C)cn7C)cn6C)cn5C)cn4C)cn3C)cn2C)cc1C(=O)NCCCON
[6]
  inhibition at 5 µM: 10%
[5]
  ΔTm: 2 °C

## Cn1cc(NC(=O)c2cc(NC(=O)c3cc(NC(=O)c4nc(NC(=O)[C@H](N)CCNC(=O)c5cc(NC(=O)c6cc(NC(=O)c7cc(NC(=O)c8nccn8C)cn7C)cn6C)cn5C)cn4C)cn3C)cn2C)cc1C(=O)NCCCNC(=O)c1cccc(C(=O)O)c1
[3]
  Activity: <50%
[4]
  IC50: > 30 µM
[2]
  ΔTm: 11.1 °C

## Cn1cc(NC(=O)c2cc(NC(=O)c3cc(NC(=O)c4nc(NC(=O)[C@H](N)CCNC(=O)c5nc(NC(=O)c6cc(NC(=O)c7nc(NC(=O)c8nccn8C)cn7C)cn6C)cn5C)cn4C)cn3C)cn2C)cc1C(=O)NCCCCCCCN
[5]
  ΔTm: 2.1 °C

## Cn1cc(NC(=O)c2cc(NC(=O)c3nc(NC(=O)c4cc(NC(=O)[C@H](N)CCNC(=O)c5nc(NC(=O)c6cc(NC(=O)c7cc(NC(=O)c8sccc8Cl)cn7C)cn6C)cn5C)cn4C)cn3C)cn2C)cc1C(=O)NCCCN
[1]
  ΔTm: 13.5 °C

## CN(C)CCCNC(=O)CCNC(=O)c1cc(NC(=O)c2cc(NC(=O)c3nc(NC(=O)c4cc(NC(=O)[C@H](N)CCNC(=O)c5nc(NC(=O)c6cc(NC(=O)c7cc(NC(=O)c8nccn8C)cn7C)cn6C)cn5C)cn4C)cn3C)cn2C)cn1C
[5]
  ΔTm: 3.6 °C

## Cn1cc(NC(=O)c2cc(NC(=O)c3nc(NC(=O)c4cc(NC(=O)[C@H](N)CCNC(=O)c5nc(NC(=O)c6cc(NC(=O)c7cc(NC(=O)c8sccc8Cl)cn7C)cn6C)cn5C)cn4C)cn3C)cn2C)cc1C(=O)NCCCNC(=O)c1cccc(C(=O)O)c1
[1]
  ΔTm: 9.5 °C

## CN(CCCN)CCCNC(=O)c1cc(NC(=O)c2cc(NC(=O)c3cc(NC(=O)c4nc(NC(=O)[C@H](N)CCNC(=O)c5nc(NC(=O)c6cc(NC(=O)c7nc(NC(=O)c8nccn8C)cn7C)cn6C)cn5C)cn4C)cn3C)cn2C)cn1C
[5]
  ΔTm: 3.1 °C

## CN(C)CCCNC(=O)CCNC(=O)c1cc(NC(=O)c2cc(NC(=O)c3nc(NC(=O)c4cc(NC(=O)[C@H](N)CCNC(=O)c5nc(NC(=O)c6cc(NC(=O)c7cc(NC(=O)c8sccc8Cl)cn7C)cn6C)cn5C)cn4C)cn3C)cn2C)cn1C
[1]
  ΔTm: 12.4 °C

## Cn1cc(NC(=O)c2cc(NC(=O)c3nc(NC(=O)c4cc(NC(=O)[C@H](N)CCNC(=O)c5nc(NC(=O)c6cc(NC(=O)c7cc(NC(=O)c8nccn8C)cn7C)cn6C)cn5C)cn4C)cn3C)cn2C)cc1C(=O)NCCCCCCCNC(=O)c1cccc(C(=O)O)c1
[3]
  Activity: <50%
[5]
  ΔTm: 2.6 °C

## Cn1cc(NC(=O)c2cc(NC(=O)c3nc(NC(=O)c4cc(NC(=O)[C@H](N)CCNC(=O)c5nc(NC(=O)c6cc(NC(=O)c7cc(NC(=O)c8nccn8C)cn7C)cn6C)cn5C)cn4C)cn3C)cn2C)cc1C(=O)NCCCN
[5]
  ΔTm: 5.3 °C

## CN(CCCN)CCCNC(=O)c1cc(NC(=O)c2cc(NC(=O)c3nc(NC(=O)c4cc(NC(=O)[C@H](N)CCNC(=O)c5nc(NC(=O)c6cc(NC(=O)c7cc(NC(=O)c8sccc8Cl)cn7C)cn6C)cn5C)cn4C)cn3C)cn2C)cn1C
[1]
  ΔTm: 14.8 °C

## CN(CCCNC(=O)c1cccc(C(=O)O)c1)CCCNC(=O)c1cc(NC(=O)c2cc(NC(=O)c3nc(NC(=O)c4cc(NC(=O)[C@H](N)CCNC(=O)c5nc(NC(=O)c6cc(NC(=O)c7cc(NC(=O)c8sccc8Cl)cn7C)cn6C)cn5C)cn4C)cn3C)cn2C)cn1C
[7]
  inhibition: Active
[1]
  ΔTm: 11.7 °C

## Cn1cc(NC(=O)c2cc(NC(=O)c3cc(NC(=O)c4nc(NC(=O)[C@H](N)CCNC(=O)c5nc(NC(=O)c6cc(NC(=O)c7nc(NC(=O)c8nccn8C)cn7C)cn6C)cn5C)cn4C)cn3C)cn2C)cc1C(=O)NCCCNC(=O)c1cccc(C(=O)O)c1
[5]
  ΔTm: 0.5 °C

## Cn1cc(NC(=O)c2cc(NC(=O)c3nc(NC(=O)c4cc(NC(=O)[C@H](N)CCNC(=O)c5nc(NC(=O)c6cc(NC(=O)c7cc(NC(=O)c8nccn8C)cn7C)cn6C)cn5C)cn4C)cn3C)cn2C)cc1C(=O)NCCCNC(=O)c1cccc(C(=O)O)c1
[3]
  Activity: <50%
[5]
  ΔTm: 1.5 °C

## Cn1cc(NC(=O)c2cc(NC(=O)c3cc(NC(=O)c4nc(NC(=O)[C@H](N)CCNC(=O)c5nc(NC(=O)c6cc(NC(=O)c7nc(NC(=O)c8nccn8C)cn7C)cn6C)cn5C)cn4C)cn3C)cn2C)cc1C(=O)NCCCN
[5]
  ΔTm: 4.1 °C

## CN(C)CCCNC(=O)CCNC(=O)c1cc(NC(=O)c2cc(NC(=O)c3cc(NC(=O)c4nc(NC(=O)[C@H](N)CCNC(=O)c5nc(NC(=O)c6cc(NC(=O)c7nc(NC(=O)c8nccn8C)cn7C)cn6C)cn5C)cn4C)cn3C)cn2C)cn1C
[1]
  ΔTm: 1.6 °C

## CN(CCCNC(=O)c1cccc(C(=O)O)c1)CCCNC(=O)c1cc(NC(=O)c2cc(NC(=O)c3nc(NC(=O)c4cc(NC(=O)[C@H](N)CCNC(=O)c5nc(NC(=O)c6cc(NC(=O)c7cc(NC(=O)c8nccn8C)cn7C)cn6C)cn5C)cn4C)cn3C)cn2C)cn1C
[3]
  Activity: <50%
[5]
  ΔTm: 4 °C

## Cn1cc(NC(=O)c2cc(NC(=O)c3cc(NC(=O)c4nc(NC(=O)[C@H](N)CCNC(=O)c5cc(NC(=O)c6cc(NC(=O)c7cc(NC(=O)c8nccn8C)cn7C)cn6C)cn5C)cn4C)cn3C)cn2C)cc1C(=O)NCCCN
[2]
  ΔTm: 16.2 °C

## CN(CCCN)CCCNC(=O)c1cc(NC(=O)c2cc(NC(=O)c3nc(NC(=O)c4cc(NC(=O)[C@H](N)CCNC(=O)c5nc(NC(=O)c6cc(NC(=O)c7cc(NC(=O)c8nccn8C)cn7C)cn6C)cn5C)cn4C)cn3C)cn2C)cn1C
[5]
  ΔTm: 6.4 °C
